From PubChem
Sampled rows, rich in hits. Any-hit rate of the full collection: about 3%.
H9c2 protect: myocardial damage modulation in H9c2 cells; H9c2 cardiomyocytes, H2O2 injury protection, ATPLite, 2 h; protection from H2O2 cell death, % at 20 µM; actives 0.63% (n = 360,000);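 active means compounds giving at least 50% protection of heart cells from peroxide-induced death in the single-dose screen, raw or plate-pattern-corrected value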
DSG3 Ab inh: human desmoglein-3 autoantibody binding inhibition. P32926. DSG3-coupled beads, scFv-anti-DSG3-GFP binding, flow cytometry; hits give low values. binding (percent of control), % at 10 µM. actives 0.48% (n = 310,000). AID 588358;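 active means binding more than 3 SD below its plate's average and above zero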;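 further: hits lower antibody fragment binding to DSG3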
Target sequence (P32926 whole entry, looked up, the tested form may be a part): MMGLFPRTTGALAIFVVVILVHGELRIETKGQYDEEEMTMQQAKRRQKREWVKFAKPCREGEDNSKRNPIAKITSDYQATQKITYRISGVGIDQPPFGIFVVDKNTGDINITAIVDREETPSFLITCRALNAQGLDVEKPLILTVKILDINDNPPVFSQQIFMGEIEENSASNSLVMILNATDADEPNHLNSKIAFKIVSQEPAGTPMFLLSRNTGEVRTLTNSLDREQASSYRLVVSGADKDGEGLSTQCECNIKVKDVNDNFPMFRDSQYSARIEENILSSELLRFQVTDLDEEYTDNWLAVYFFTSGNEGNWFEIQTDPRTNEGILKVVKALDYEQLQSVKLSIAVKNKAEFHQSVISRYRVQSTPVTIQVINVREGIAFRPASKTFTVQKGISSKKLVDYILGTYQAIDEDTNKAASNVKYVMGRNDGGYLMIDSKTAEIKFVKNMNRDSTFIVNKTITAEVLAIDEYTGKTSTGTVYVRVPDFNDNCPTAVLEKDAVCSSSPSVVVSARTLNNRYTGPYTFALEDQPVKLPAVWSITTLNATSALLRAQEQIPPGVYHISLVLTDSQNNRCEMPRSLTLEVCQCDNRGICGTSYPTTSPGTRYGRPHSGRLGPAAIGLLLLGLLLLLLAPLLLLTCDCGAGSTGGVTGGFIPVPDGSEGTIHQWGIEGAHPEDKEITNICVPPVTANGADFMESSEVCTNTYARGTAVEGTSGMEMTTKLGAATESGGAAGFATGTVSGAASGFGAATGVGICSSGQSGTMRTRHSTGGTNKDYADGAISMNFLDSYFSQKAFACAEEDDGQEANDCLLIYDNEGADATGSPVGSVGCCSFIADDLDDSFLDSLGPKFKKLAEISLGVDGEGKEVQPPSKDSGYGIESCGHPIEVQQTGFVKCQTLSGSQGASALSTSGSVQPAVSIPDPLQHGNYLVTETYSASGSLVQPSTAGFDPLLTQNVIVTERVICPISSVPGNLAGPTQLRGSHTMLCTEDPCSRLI
Exocytosis inh: lytic granule exocytosis inhibition | actives 0.66% (n = 360,000) | AID 651702 | TALL-104 LAMP-1 surface exposure, flow cytometry; cells stimulated with thapsigargin and PMA | inhibition, % at 10 µM;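 active means inhibition above about 55%, limit read from the data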
SENP1 inh: blocks the human SENP1 SUMO protease catalytic domain; Q9P0U3; recombinant SENP1 catalytic domain, CyPet-SUMO1-YPet FRET cleavage; inhibition, % at 10 µM; actives 0.21% (n = 360,000);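 active means inhibition at least 30% at 10 µM, raw YFP signal under a set limit, fluorescence ratio 0.5 to 1.5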
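Compound: 10 µM single point, 0.5% DMSO; Test system: hSENP1 catalytic domain, recombinant; Timing: 50 min reaction at room temperature; Technique: FRET, CFP and YFP emission; Control set: no-enzyme wells low, DMSO-plus-enzyme wells high control.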
HNF4A DNA FP: change in binding of human HNF4 alpha to DNA; actives 0.3% (n = 360,000); AID 1224865; activity change, % at 10 µM; HNF4a-FITC DNA binding, fluorescence polarization, 1 h; P41235; in the data active means activity change above about 30%, passing the limit was not always enough
Myeloid diff MLP: myeloid differentiation induction. ER-HoxA9 myeloid progenitors, lysozyme-GFP differentiation, flow cytometry. calls only at 10 µM. actives 1% (n = 360,000);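 active means normalized GFP-positive differentiation at or above the plate's own cutoff, the solvent-only control mean plus 3 SD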;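 further: cells exposed to compound for four days before flow analysis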
Myeloid diff: myeloid differentiation induction; shares compounds with Myeloid diff MLP; ER-HoxA9 myeloid progenitors, GFP/Mac1 double-positive flow; calls only; actives 2% (n = 2,300);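 active means share of green or green-and-red cells above 9 and 9% in run 1 or 4 and 3% in run 2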
GFP autofluor: compound fluorescence in myeloid differentiation counter-screen; shares compounds with Myeloid diff MLP; ER-HoxA9 myeloid progenitors, no estrogen, GFP autofluorescence flow cytometry; vehicle wells 0%, positive control 100%; fluorescence response, % (concentration not given with the values); actives 7.4% (n = 2,300);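 active means over 5% cells positive for green fluorescent reporter, or over 2% positive for both it and APC stain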
Calls only; - = inactive; . = no result given; + = active, no number.

SMILES	H9c2 protect	DSG3 Ab inh	Exocytosis inh	SENP1 inh	HNF4A DNA FP	Myeloid diff MLP	Myeloid diff	GFP autofluor
S=C(c1cn(Cc2ccc(Br)cc2)c2ccccc12)N1CCOCC1	-	-	-	-	-	-	-	-
Cc1ccc(/C=N/c2sc(Cc3ccccc3)c(C)c2C(N)=O)o1	-	-	-	-	-	-	-	-
O=C(Nc1ccc(Br)cc1)c1ccc2c(c1)OCO2	-	-	-	-	-	-	.	.
O=C(O)c1nn(CC(=O)N2CCC(Cc3ccccc3)CC2)c(=O)c2ccccc12	-	-	-	-	-	-	.	.
COc1ccccc1CNS(=O)(=O)CCNCCc1ccccc1	-	-	-	-	-	-	.	.
O=C1O[C@H](CO)[C@@H](O)[C@H](O)[C@H]1O	-	-	-	-	-	-	.	.
COc1cc(CSc2nnnn2-c2ccc(C)cc2)cc(OC)c1OC	-	-	-	-	-	-	-	-
CCCCn1c(N)c(N(CC(C)C)C(=O)Cc2ccc(S(=O)(=O)N3CCOCC3)s2)c(=O)[nH]c1=O	-	-	-	-	-	+	+	-
CC(=O)Nc1ccc(NC(=O)COC(=O)c2cnccn2)cc1	-	-	-	-	-	-	.	.
Cc1ccccc1NS(=O)(=O)c1ccc(OCC(=O)N2CCCCC2)cc1	-	-	-	-	-	+	-	-
CCOC(=O)C1=C(CN2c3ccccc3CC2C)NC(=O)NC1c1ccccc1 (centres undefined)	-	-	-	-	-	+	-	-
Cc1csc(SCC(=O)Nc2sc3c(c2C#N)CCC3)n1	-	-	-	-	-	-	-	-
N#CCCN(C(=O)COc1ccc(C#N)cc1)c1ccc(F)cc1	-	-	-	-	-	-	-	-
C/C(=C/c1ccccc1)C(=O)N1CCC(C)CC1	-	-	-	-	-	-	-	-
O=C1c2cccnc2-c2ncccc21	-	-	-	-	-	-	.	.
COc1ccc(CN(C)C(=O)Cn2ccc(N)nc2=O)cc1OC	-	-	-	-	-	-	.	.
O=C(CSc1nnc(CNC(=O)c2ccco2)o1)Nc1cccc(Cl)c1	-	.	-	-	-	+	-	-
O=C(N/N=C/c1cccc(O)c1)c1ccc(COc2cccc3cccnc23)cc1	-	-	-	-	-	+	-	-
O=c1oc2c3c4c(cc2c(C(F)(F)F)c1CCN1CCOCC1)CCCN4CCC3	-	-	-	-	-	+	-	-
O=C(NCc1ccccc1)C1C(c2ccc3c(c2)OCO3)=Nc2ccccc2N1C(=O)c1ccco1 (centres undefined)	.	.	-	-	-	-	-	-
O=C(NNC(=O)c1ccccc1O)c1cc2ccccc2o1	-	-	-	-	-	-	.	.
NS(=O)(=O)c1ccc(NC(=S)NCc2ccccc2Cl)cc1	-	-	-	-	-	-	-	-
O=C(Nc1cc(Br)ccc1O)c1cc(-c2ccco2)on1	-	-	-	-	-	-	-	-
Cc1ccc(S(=O)(=O)N(CC(=O)N(C)C)c2cccc([N+](=O)[O-])c2)cc1	-	-	-	-	-	+	-	-
N/C(=N\c1nc2c(c(=O)[nH]1)CCCC2)Nc1ccccc1	-	-	-	-	-	-	.	.
C[C@@H]1CC=C[C@H]2[C@H]1C(=O)N(Cc1ccccc1)[C@H]2c1ccc(-c2ccc(F)cc2)cc1F	-	-	-	-	-	-	-	-
CC(C)(C)C(=O)Nc1nc2c(s1)CN(Cc1ccccc1)CC2	-	-	-	-	-	-	-	-
CC1(C)O[C@@H]2[C@H](O1)[C@@H](COS(=O)(=O)O)O[C@H]2n1cc(Br)c(=O)[nH]c1=O	-	-	-	-	-	+	-	-
O=C(COc1nsnc1N1CCOCC1)Nc1ccc(Cl)cc1	-	-	-	-	-	-	.	.
Cc1ccc(C(C)C)c(OCC(=O)NC(=S)Nc2ccccc2N2CCOCC2)c1	-	-	-	-	-	-	.	.
